Compounds with a hit are over-represented: about 2.1% of the library has one in this group of screens.
Runt-SMMHC FRET – inhibitors of RUNX1 Runt–CBFb-SMMHC binding, primary screen, biochemical, FRET, Cerulean-Runt, Venus-CBFb-SMMHC, uHTS; Runt-related transcription factor 1 (Homo sapiens) + Core-binding factor subunit beta …; Cerulean-Runt/Venus-CBFb-SMMHC FRET ratio 530/480, 1 h; inhibition, % at 20 µM; actives 0.74% (n = 220,000);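 active means mean inhibition across duplicate retests at 20 µM reaching about 50%, limit read from the data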;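 further: 0% = DMSO wells and 100% = wells with excess untagged CBFb-SMMHC; inhibitors lower the FRET ratio by blocking Runt binding to CBFb-SMMHC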
TbHK1 inh – Trypanosoma brucei hexokinase 1 inhibitors, primary screen, biochemical, G6PDH-coupled NADH absorbance, MLSCN library; recombinant TbHK1, G6PDH-coupled NADH A340; inhibition, % at 10 µM; actives 0.11% (n = 220,000); AID 1430, 2008; hexokinase 1 [Trypanosoma brucei];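 active means inhibition of 50% or more in the single-dose primary screen; inactive means inhibition below 50%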
RanGTP-Impb inh – inhibitors of RanGTP-importin-beta interaction, primary screen, biochemical, FRET, CFP-Ran, YFP-importin-beta, homogeneous; Ran GTPase (GTP-bound) - importin-beta complex; cell-free CFP-Ran/YFP-importin-beta FRET ratio; inhibition, % (concentration not given with the values); actives 1.1% (n = 300,000); AID 2216, 2009;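 active means more than half of the replicate wells show a fall in the fluorescence ratio signal beyond about 16%, limit read from the data, passing the limit was not always enough; inconclusive means exactly half of the replicate wells pass the set limit; inactive means fewer than half of replicates pass the limit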;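 further: 0% = DMSO wells and 100% = Ran loaded with GDP instead of GTP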
Hck-Nef inh – inhibitors of Nef-activated human Hck kinase, primary screen, biochemical, Z-Lyte FRET, 384-well, Hck-YEEI; Tyrosine-protein kinase HCK (Homo sapiens), P08631; Recombinant Hck-YEEI plus Nef, Z-Lyte FRET kinase assay; inhibition, % at 20 µM; actives 0.68% (n = 220,000); AID 463187, 2010;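 active means Hck-Nef kinase inhibition above about 50%, limit read from the data; inactive means inhibition below that limit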;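 further: 0% = DMSO with Hck plus Nef and 100% = Hck alone without Nef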
p97 inhibitor – inhibitors of human p97 ATPase, primary screen, biochemical | AID 1481, 2009 | recombinant p97 ATPase, Kinase-Glo ATP luminescence, 3 h | Transitional endoplasmic reticulum ATPase (Homo sapiens), P55072 | inhibition, % at 8 µM | actives 0.42% (n = 220,000); in the data active means inhibition above about 15%;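 further: 0% = DMSO vehicle and 100% = wells lacking enzyme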
Target sequence (P55072 whole entry, looked up): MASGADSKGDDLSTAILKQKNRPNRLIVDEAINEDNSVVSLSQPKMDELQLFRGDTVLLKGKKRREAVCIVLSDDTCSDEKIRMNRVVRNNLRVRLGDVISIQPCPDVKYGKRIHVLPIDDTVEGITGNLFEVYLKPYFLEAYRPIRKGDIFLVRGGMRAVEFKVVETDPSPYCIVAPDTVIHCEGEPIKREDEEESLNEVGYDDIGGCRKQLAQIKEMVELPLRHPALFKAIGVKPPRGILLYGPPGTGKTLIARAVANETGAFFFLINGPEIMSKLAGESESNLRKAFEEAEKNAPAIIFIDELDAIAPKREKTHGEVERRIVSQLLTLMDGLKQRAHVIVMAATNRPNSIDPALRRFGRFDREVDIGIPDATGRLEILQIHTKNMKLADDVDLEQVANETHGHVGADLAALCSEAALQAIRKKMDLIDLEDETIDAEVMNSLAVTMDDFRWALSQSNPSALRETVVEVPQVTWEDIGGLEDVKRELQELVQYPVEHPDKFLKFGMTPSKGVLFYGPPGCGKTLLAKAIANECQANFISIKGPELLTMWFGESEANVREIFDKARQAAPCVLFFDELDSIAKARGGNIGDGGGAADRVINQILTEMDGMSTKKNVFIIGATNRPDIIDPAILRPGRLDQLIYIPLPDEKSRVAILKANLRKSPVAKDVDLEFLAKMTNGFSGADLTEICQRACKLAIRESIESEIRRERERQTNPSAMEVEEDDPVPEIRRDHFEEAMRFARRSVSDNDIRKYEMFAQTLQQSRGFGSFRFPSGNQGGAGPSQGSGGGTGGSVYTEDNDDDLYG
Runt-CBFb FRET – inhibitors of RUNX1 Runt–CBFb binding, primary screen, biochemical, FRET, Cerulean-Runt, Venus-CBFb, uHTS; Cerulean-Runt/Venus-CBFb FRET ratio 530/480, 1 h; inhibition, % at 20 µM; actives 0.46% (n = 220,000); Runt-related transcription factor 1 (Homo sapiens) + Core-binding factor subunit beta …;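 active means inhibition over about 50% at 20 µM in the single-dose screen, limit read from the data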;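 further: 0% = DMSO wells and 100% = excess unlabeled CBFb competitor control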
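System: Cerulean-labeled Runt domain protein | Quantity: 100 nM of each labeled protein | Schedule: 1 h compound exposure, room temperature | Detection: Fluorescence energy transfer, 422 nm excitation, 530/480 nm emission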
* hit, by the source's call; ? = inconclusive; . = no result shown; + = active, no number.

SMILES	Runt-SMMHC FRET	TbHK1 inh	RanGTP-Impb inh	Hck-Nef inh	p97 inhibitor	Runt-CBFb FRET
CCN(CC)Cc1nc2c(c(=O)[nH]1)C1(CCCCC1)Cc1ccccc1-2	33.3	-2.6	29.8*	0.9	3.0	-1.7
COc1ccccc1N1CCN(C(=O)c2ccc3nc(-c4ccco4)c(-c4ccco4)nc3c2)CC1	-42.7	-7.1	33.4*	4.0	-7.5	8.6
O=C(Cn1cnc2sc3c(c2c1=O)CCCC3)NCC(=O)Nc1ccc(F)cc1F	.	.	-1.3	.	.	.
CC1CN(Cc2c(O)ccc3c2oc(=O)c2ccccc23)CC(C)O1 (configuration not stated)	-4.0	-15.8	2.1	24.0	2.5	1.6
CSc1cccc(NC(=O)C2CCCN(S(=O)(=O)c3cnc[nH]3)C2)c1 (configuration not stated)	2.3	-2.1	.	1.8	17.0*	1.8
O=C(O)CN1C(=O)C2C3CC(C2C1=O)C1C(c2ccc(Cl)cc2)c2sc(=O)[nH]c2SC31 (configuration not stated)	27.2	-2.1	73.3*	22.5	5.8	41.9
O=C(c1cscn1)N1CCCC(N2CCN(c3ccc(F)cc3)CC2)C1 (configuration not stated)	.	.	-1.3	.	.	.
CCOc1ccccc1Oc1c(C)oc2c(CN3CCN(C)CC3)c(O)ccc2c1=O	1.6	-23.1	.	1.7	-0.1	-1.2
Cc1cc(C(=O)N2CCCc3ccccc32)ccc1[N+](=O)[O-]	.	.	2.4	.	.	.
CCCC(=O)Nc1c2c(nn1-c1ccc([N+](=O)[O-])cc1)CS(=O)(=O)C2	.	.	-1.3	.	.	.
COC(=O)c1ccc(NC(=O)CCN2C(=O)C3C4CCC(C4)C3C2=O)cc1 (configuration not stated)	.	.	0.8	.	.	.
CCc1[nH]nc(C(=O)N2CCCC(Nc3cccc(F)c3)C2)c1C (configuration not stated)	.	.	6.0	.	.	.
CCCc1cc(C(=O)Cc2nc3ccccc3s2)c(O)cc1O	-21.1	-18.6	111.6*	9.9	12.3	.
CC(C(=O)O)N1C(=O)C2C3CC(C2C1=O)C1C(c2ccccc2)c2sc(=O)[nH]c2SC31 (configuration not stated)	11.8	0.8	73.8*	-0.1	-7.6	18.0
COc1ccccc1-c1nn2c(-c3ccccc3Cl)nnc2s1	3.2	.	.	.	.	-1.7
O=C(Nc1ccc(Cl)cn1)c1cc2c(s1)-c1ccccc1OC2	37.8	-28.3	58.0*	47.5	3.8	32.5
CCOc1ccccc1N1CCN(C(=O)c2ccc(NS(=O)(=O)c3ccc4[nH]c(=O)[nH]c4c3)cc2)CC1	.	.	-0.7	.	.	.
O=C(CN1CCN(S(=O)(=O)c2ccc(F)cc2)CC1)Nc1ccc(Cl)cn1	.	.	2.5	.	.	.
CCOc1cc(/C=C(\C#N)C(=O)Nc2ccccc2[N+](=O)[O-])ccc1OCc1cccc2ccccc12	-5.1	-5.3	.	55.3*	0.4	1.3
S=C(NCc1ccco1)N1CCOCC1	-7.7	-2.1	22.0*	17.6	1.5	27.0
Fc1ccc(NC(=S)N2CCN(c3cccc(C(F)(F)F)c3)CC2)cc1	1.3	0.3	27.0*	0.0	-2.1	3.1
O=C(CN1C(=O)S/C(=C\c2ccc(F)cc2)C1=O)NC1C=CS(=O)(=O)C1 (configuration not stated)	.	.	15.5*	.	.	.
CCOC(=O)CCc1c(C)c2ccc(O)cc2oc1=O	90.7*	-26.9	0.6	90.1*	-0.1	40.0
CCOc1ccc(N(CC(=O)NC2CCCCC2)C(=O)CCC(=O)Nc2cc(C)ccn2)cc1	.	.	2.2	.	.	.
COc1cc2c3nnc(-c4ccccc4)c-3cn(Cc3ccc(F)cc3)c2cc1OC	40.5	-4.1	34.8*	7.1	2.0	12.7
SMILES	Runt-SMMHC FRET	TbHK1 inh	RanGTP-Impb inh	Hck-Nef inh	p97 inhibitor	Runt-CBFb FRET
Cc1cccc(NC(=O)/C(C#N)=C/c2cn(CC(=O)NCc3ccco3)c3ccccc23)c1C	-45.6	1.7	56.7*	6.2	-3.3	-60.4
CCOC(=O)c1c(NC(=O)CSc2ncccn2)sc2c1CCN(Cc1ccccc1)C2	150.8*	14.0	135.4*	1.0	-11.3	106.2*
COc1ccccc1/C=C/C=N/Nc1cccc(C(=O)O)c1	.	.	76.0*	.	.	.
CN(C)c1nc(N)c([N+](=O)[O-])c(N2CCCCCC2)n1	.	.	-0.7	.	.	.
COc1ccc2[nH]c(C)cc(=O)c2c1	4.3	-15.4	-3.5	-7.4	-2.1	0.3
Cc1ccc(-c2ccc(/C=N\NC(=O)c3cc4c(ccc5ccccc54)o3)o2)cc1[N+](=O)[O-]	-8.4	-24.9	3.9	27.5	-1.1	-0.7
COc1cc(C(=O)NCC(=O)N2CCN(S(=O)(=O)c3cc(C)ccc3C)CC2)cc(OC)c1OC	.	.	-3.4	.	.	.
COC(=O)c1c(C(=O)OC)c2ccccn2c1C(=O)c1ccccc1	.	.	1.1	.	.	.
CCCC12CN3CC(C)(CN(C1)C3c1ccc([N+](=O)[O-])o1)C2=O (configuration not stated)	-4.6	-27.2	-2.5	2.2	8.3	-0.3
CN1CCN(c2nc3ccccn3c(=O)c2/C=C(\C#N)S(=O)(=O)c2ccccc2)CC1	4.9	-21.9	71.6*	9.1	6.2	1.8
Cc1ccc(/C=C2\Oc3cc(OCC(=O)NN)ccc3C2=O)o1	.	.	53.8*	.	.	.
CCCn1nc(NC(=O)c2cccs2)c2cc3ccccc3nc21	50.2*	-1.2	60.8*	14.1	3.7	.
Cc1cccn2c(=O)c3cc(S(=O)(=O)c4ccc(Br)cc4)c(=N)n(C4CCCCC4)c3nc12	.	.	0.8	.	.	.
Cn1c2ccccc2c(=O)c2ccc(C#Cc3ccc(N)cc3)cc21	.	.	85.5*	.	.	.
C=CCNc1nc(N2CCOCC2)c(C#N)c2c1CN(C)CC2	54.7*	-9.0	95.7*	1.7	6.5	31.9
CC(c1nc2ccccc2c(=O)[nH]1)N(C)c1ccc2ccccc2c1 (configuration not stated)	3.2	17.3	96.2*	-1.1	3.5	2.5
CCc1ccc(NC(=S)N2CCCC(C(F)(F)F)C2)cc1 (configuration not stated)	4.1	-0.4	2.1	-2.9	1.6	0.6
CCOC(=O)c1c(N)n(C2CC(C)(C)NC(C)(C)C2)c2nc3ccccc3nc12	93.9*	-15.3	?	29.9	-4.7	49.6
CCOC(=O)c1c(NC(=O)c2ccco2)n(C2CCCCC2)c2nc3ccccc3nc12	31.7	-16.7	79.1*	14.7	7.5	18.6
O=C(Cn1cnc2scc(-c3cccc([N+](=O)[O-])c3)c2c1=O)NCc1ccco1	-3.8	-0.1	-1.4	54.0*	3.4	1.6

Bioassay records (PubChem)
